TRPC6 activator: activates the mouse TRPC6 cation channel; HEK293-TRPC6 membrane potential dye fluorescence; stronger effect = higher value; B-score at 10 µM; AID 2550; 0.13% of 310,000 active;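 active = B-score of the integrated fluorescence ratio above library mean plus 3 SD, and starting fluorescence ratio within library mean plus 5 SD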;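 note: higher score means more depolarization so channel activation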
TRPC4 potent: allosterically enhances the mouse TRPC4 cation channel. Q9QUQ5. HEK293 TRPC4beta/mu-opioid, DAMGO EC20, Fluo-4 Ca2+ flux; stronger effect = higher value. B-score at 10 µM. 0.42% of 310,000 active. AID 2227;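 active = B-score of calcium response area above 5 SD of library B-scores, with initial fluorescence ratio within 5 SD of library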
Target sequence (Q9QUQ5 whole entry, looked up): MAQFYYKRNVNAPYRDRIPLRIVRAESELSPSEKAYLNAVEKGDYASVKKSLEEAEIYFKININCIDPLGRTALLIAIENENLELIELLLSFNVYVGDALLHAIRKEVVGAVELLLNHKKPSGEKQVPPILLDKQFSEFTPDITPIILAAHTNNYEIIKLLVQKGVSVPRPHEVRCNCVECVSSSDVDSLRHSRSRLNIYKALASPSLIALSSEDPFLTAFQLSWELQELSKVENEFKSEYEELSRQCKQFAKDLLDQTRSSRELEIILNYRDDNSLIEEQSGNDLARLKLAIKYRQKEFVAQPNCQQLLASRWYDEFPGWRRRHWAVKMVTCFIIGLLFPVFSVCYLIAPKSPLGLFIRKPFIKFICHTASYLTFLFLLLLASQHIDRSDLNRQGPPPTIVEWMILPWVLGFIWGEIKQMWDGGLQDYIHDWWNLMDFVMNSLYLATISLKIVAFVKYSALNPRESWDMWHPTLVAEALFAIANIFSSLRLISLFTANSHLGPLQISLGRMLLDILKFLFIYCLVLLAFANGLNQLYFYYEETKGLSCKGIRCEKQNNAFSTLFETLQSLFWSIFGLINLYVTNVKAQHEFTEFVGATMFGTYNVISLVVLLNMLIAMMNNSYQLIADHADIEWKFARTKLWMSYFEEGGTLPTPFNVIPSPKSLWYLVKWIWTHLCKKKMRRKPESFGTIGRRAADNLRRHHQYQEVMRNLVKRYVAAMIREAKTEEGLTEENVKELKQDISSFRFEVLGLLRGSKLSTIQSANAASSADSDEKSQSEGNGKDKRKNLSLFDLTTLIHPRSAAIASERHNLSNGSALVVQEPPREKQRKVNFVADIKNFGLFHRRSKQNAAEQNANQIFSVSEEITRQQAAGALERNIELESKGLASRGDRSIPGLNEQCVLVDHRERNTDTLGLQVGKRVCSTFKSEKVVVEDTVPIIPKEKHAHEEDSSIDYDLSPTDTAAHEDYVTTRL
TRPC4 act: TRPC4 (mouse) channel activation; Q9QUQ5; HEK293 TRPC4beta/mu-opioid, Fluo4 calcium fluorescence; stronger effect = higher value; B-score at 10 µM; 0.49% of 310,000 active;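 active = B-score above 5 SD of library B-scores, and initial fluorescence ratio not above library mean plus 5 SD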;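 note: positive B-score marks a calcium rise read as TRPC4 activation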
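Assay system – TRPC4beta and mu-opioid receptor HEK293 stable cells · Measured by – Fluo4 fluorescence, kinetic · Schedule – dye loading 45 min room temperature, 110 s kinetic read · Read-out – B-scored integrated calcium fluorescence ratio · Controls – buffer and maximal DAMGO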
TRPC6 inhibitor: inhibitors of mouse TRPC6 channel; Q61143; HEK293-TRPC6, membrane potential dye, ACh-evoked depolarization; stronger effect = lower value; B-score at 10 µM; 1.1% of 310,000 active; AID 2553;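 active = B-score under library mean minus 3 SD, initial fluorescence not abnormally high, positive integrated signal ratio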;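 note: B-score derived from integrated fluorescence ratio over the kinetic read; more negative B-score means stronger inhibition of depolarization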
TRPC4 block: TRPC4 (mouse) channel inhibition. B-score at 10 µM. AID 2247. HEK293 TRPC4beta/mu-opioid, DAMGO-evoked Fluo4 calcium flux; stronger effect = lower value. Q9QUQ5. 0.39% of 300,000 active;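 active = B-score over 3 SD under the library average, no early fluorescence shift, positive overall ratio signal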
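Assay system: Stable TRPC4beta/mu-opioid receptor HEK293 cells | Reagent: DAMGO in two steps, submaximal then maximal | Compound dosing: Single concentration per test compound | Signal: Fluo4 Ca2+ flux fluorescence | Evaluation: Per-well B score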
A number is an active result; - = inactive. In the library only some 2.3% were active in any assay of this set; here they are far more common.

SMILES	TRPC6 activator	TRPC4 potent	TRPC4 act	TRPC6 inhibitor	TRPC4 block
CC(C)c1cc(C(=O)N2CCCC(N3CCN(c4ccc(F)cc4)CC3)C2)no1 (centres undefined)	-	-	-	-	-
CCN(CC(=O)NCc1ccc(F)cc1)C(=O)c1oc2ccccc2c1C	-	-	-	-	-
O=C1/C(=C/c2ccc(Cl)cc2)NC(=S)N1Cc1cccnc1	-	-	-	-	-
COc1ccc(-c2nsc3c(N4CCCCC4C)ncnc23)cc1 (centres undefined)	-	11	-	-	-
Cc1ccc(/C=N\NC(=O)C2COc3cc4ccccc4cc3O2)o1 (centres undefined)	-	-	112	-	-
CC(=C/c1ccccc1)/C=N/n1c(-c2ccncc2)n[nH]c1=S	-	15	-	-	-
CCOC(=O)C1(CCOc2ccccc2)CCN(Cc2cc(OC)ccc2OC)CC1	-	-	98	-	-
Cc1ccc(/C=N/NC(=O)NC2CCCCC2)o1	-	72	-	-	-
CCn1ccc2cc(OC)ccc2c1=S	-	-	-	-	-
Cc1nc2cc(-c3sccc3-n3cccc3)nn2c(C)c1C	-	-	-	-	-
CCCn1c(=N)c(C#N)cc2c(=O)n3cccc(C)c3nc21	-	-	-	-	-
CC(C)Cc1nnc(NC(=O)c2cc(S(=O)(=O)N(C)C)ccc2N2CCCC2)s1	-	-	-	-	-
CC(C)Cn1c(CN(C)Cc2ccccc2)nc2c1c(=O)n(C)c(=O)n2C	-	-	-	-	-
COc1ccc(/C=C2/SC(=S)N(CCCC(=O)Nc3ccccc3C(=O)O)C2=O)cc1	-	-	-	-	-6
Cc1ccccc1CN1N=C(/C=C/c2ccccc2)CCC1=O	-	14	-	-	-
CCc1ccc(S(=O)(=O)/N=C2\C=C(Nc3cccc(C(=O)O)c3)C(=O)c3ccccc32)cc1	-	-	-	-	-8
Cn1c(=O)c2c(nc(SCCN3CCOCC3)n2Cc2ccc(F)cc2)n(C)c1=O	-	-	-	-	-
C#CCNC(=O)C1=C[C@@H](C2CCCCC2)[C@H](CCCO)[C@@H](OCC)O1	-	-	-	-	-
CCOC(=O)C1(CCOc2ccccc2)CCN(Cc2nccn2CC)CC1	-	-	-	-	-
CCCCN(CC)S(=O)(=O)c1ccc(C(=O)Nc2nnc(-c3cccs3)o2)cc1	-	-	67	-	-
CC(C)c1c(O)nc(SCCC(=O)O)[nH]c1=O	-	-	-	-	-
O=S(=O)(c1cc(F)ccc1F)N1CCN(c2ncccn2)CC1	-	-	-	-	-
COc1ccc(C(CNC(=O)CN2C(=O)NC3(CCCC3)C2=O)N(C)C)cc1 (centres undefined)	-	-	134	-	-
Cc1ccc(NC(=O)c2cc(N3C(=O)C=CC3=O)ccc2N2CCOCC2)cc1	-	-	-	-	-6
COC(=O)c1ccc(CN2CCC(n3nccc3NC(=O)C3CC3)CC2)cc1	-	-	-	-	-
SMILES	TRPC6 activator	TRPC4 potent	TRPC4 act	TRPC6 inhibitor	TRPC4 block
NS(=O)(=O)c1ccc(CCNC(=O)c2coc3ccccc3c2=O)cc1	-	-	-	-	-
CCOC(=O)c1c(C)n(-c2ccc(C)cc2)c2ccc(OCC(O)CNCC3CCCO3)cc12 (centres undefined)	-	33	-	-	-
CSc1ccccc1OCc1cc(C(=O)N(Cc2nccn2C)C(C)C)no1	-	-	-	-	-
CCOC(=O)C1(Cc2ccccc2)CCN(Cc2cnn(CC)c2)CC1	-	-	124	-	-
O=C(Cc1ccccc1)N/N=C/c1cc(Br)cc(Br)c1O	-	-	-	-	-
CCN(CC)CCn1c2ccccc2c2n[nH]c(=S)nc21	-	-	63	-	-
CCC(C)n1c(SCC(=O)Nc2cc(C)on2)nc2ccccc2c1=O (centres undefined)	-	-	44	-	-
O=C(NC1CCCN(Cc2ccc(Cl)cc2)C1)C1CCC1 (centres undefined)	-	-	136	-	-
CCC(=O)N1CCc2cc(Br)cc(S(=O)(=O)NCCCN(C)Cc3ccccc3)c21	-	40	82	-	-
O=S(=O)(Nc1ccc(S(=O)(=O)Nc2cccc3ccccc23)cc1)c1ccccc1	-	15	-	-	-
CCCCCc1cc(=O)oc2c(C(CCN(CC)CC)c3ccc(N(C)C)cc3)c(OC)cc(OC)c12 (centres undefined)	-	11	-	-	-
Cc1ccnc(NS(=O)(=O)c2ccc(CC(C)C)cc2)c1	-	13	-	-	-
N=c1c(C(=O)NC2CCCC2)cc2c(=O)n3ccccc3nc2n1CC1CCCO1 (centres undefined)	-	-	-	-	-
COc1ccc(OC)c(N(/C(N)=N/c2nc(C)cc(C)n2)S(=O)(=O)c2ccc(NC(C)=O)cc2)c1	-	-	-	-	-
CCC(=O)Nc1cc(Cl)ccc1C(=O)O	-	-	-	-	-
COc1ccc2c(c1)c1ncn(CCN3CCCC3)c(=O)c1n2C	-	15	-	-	-
Cc1cccc(N2CCN(Cc3ccoc3)CC2)c1C	-	-	-	-	-5
Cc1cccc(-c2csc(N)c2C(=O)OC(C)C)c1	-	-	-	-	-6
OC1(c2ccc(F)cc2)CN(c2ccccc2)C2=[N+]1CCS2 (centres undefined)	-	-	-	-	-6
O=C(O)c1cn(-c2ccc(F)cc2)c2cc(Cl)c(F)cc2c1=O	-	-	-	-	-
CCOC(=O)N1CCN(c2cc(=O)n(-c3cccc(C)c3)c(=O)[nH]2)CC1	-	-	-	-	-
Cc1c(Cl)c(C(=O)Nc2nc3ccccc3n2CCN2CCCCC2)nn1C	-	-	-	-8.21	-
CCN(CC(=O)Nc1ccccc1C(F)(F)F)C(=O)c1ccc(=O)n(Cc2ccccc2)n1	-	-	-	-	-
CCOC(=O)c1c(NC(=O)C2CCCO2)sc2c1CCC2 (centres undefined)	-	15	-	-	-
CCCCN(CC)CCCNC(=O)CC1Oc2ccccc2NC1=O (centres undefined)	-	-	56	-	-
SMILES	TRPC6 activator	TRPC4 potent	TRPC4 act	TRPC6 inhibitor	TRPC4 block
CC1CCCCN1C(=O)NC1CC(=O)N(c2ccc3c(c2)OCCO3)C1 (centres undefined)	-	-	-	-	-
CCN1CCN(c2ccc(S(=O)(=O)N3CCCCC3)cc2NC(=O)c2cccc(Cl)c2)CC1	-	18	45	-	-
CCCCN(C)CCCNC(=O)c1cn(C)c2ccc(S(=O)(=O)N(C)C3CCCCC3)cc2c1=O	-	-	-	-	-
COc1ccc(CCNC/C=C/c2ccccc2)cc1	-	-	106	-	-
Cc1c(CN2CCC(n3nccc3NC(=O)C3CC3)CC2)[nH]c2ccccc12	-	-	64	-	-
CC(=O)c1ccc(N2CCN(C(=O)CCCn3c(=O)[nH]c4ccccc4c3=O)CC2)cc1	-	-	-	-	-
CC1CN(C(=O)c2ccc(-c3ccccc3Cl)o2)CC(C)O1 (centres undefined)	-	-	-	-	-
